Arbovirus inh = antivirals against arbovirus infection; inhibition, % at 10 µM; actives 0.37% (n = 200,000); AID 1251; arbovirus infection cell-based antiviral screen; in the data active = inhibition above about 30%
TNF death inh = TNF-alpha cell death inhibition in Jurkat FADD-/- cells; Jurkat FADD-/- TNF necroptosis rescue, ATP luminescence, 24 h; 0 = TNF only, 100 = no-TNF cells; activation (protection from cell death), % at 10 µM; actives 0.068% (n = 220,000);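 active = activation, meaning protection from cell death, of at least 50% relative to plate controls; inactive = activation below 50%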;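 also: necroptosis triggered by 40 ng/mL TNF-alpha added together with compound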
Pf gametocyte = inhibitors of late stage P. falciparum gametocyte viability | P. falciparum stage V gametocytes, ATP luminescence, 24 h | inhibition, % at 10.9 µM | actives 0.065% (n = 150,000);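 active = inhibition above the mean plus 3 SD of compounds within the control limits, set per campaign, cut at about 38% in these data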
L929 necroptosis = L929 zVAD cell death inhibition | AID 1377 | viability rescue, % at 10 µM | actives 0.38% (n = 220,000) | L929 zVAD necroptosis rescue, ATP luminescence, 24 h; with zVAD 60 µM;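 active = activation, scaled between plate controls, above about 75%, limit read from the data; inactive = activation under that limit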
Hep lipid drop = modulators of hepatic lipid droplet formation; AML12 mouse hepatocytes, oleate lipid droplets, BODIPY imaging; inhibition, % at 6.5 µM; actives 0.4% (n = 240,000); AID 1656;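 active = lipid droplet intensity inhibited by at least 50%, with more than 500 cells counted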
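Material: mouse AML12 hepatocyte cell line, fixed after treatment; Timing: compound with oleate, overnight; Technique: high-content imaging of BODIPY-stained droplets and DAPI nuclei; Probe or stimulus: oleate, 100 µM final; Dosing: compound at 6.5 µM only.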
Hep lipid conf = hepatic lipid droplet formation inhibition, confirmed; AML12 mouse hepatocytes, BODIPY lipid droplet imaging; droplets induced with 100 µM oleic acid; shares compounds with Hep lipid drop; inhibition, % at 5.2 µM; AID 463183; actives 65% (n = 870);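 active = inhibition of lipid droplet metric at least 50%, with more than 300 cells in each of four replicates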
AML12 tox img = counter-screen for cytotoxicity in AML12 mouse hepatocytes; shares compounds with Hep lipid drop; DAPI nuclear morphology cytotoxicity imaging; active compounds read high; cells fed 100 µM oleate overnight; z-score at 5 µM; actives 3% (n = 870); in the data active = z-score above about 6.3;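 also: compound exposure lasted overnight at 37 °C before fixation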
AML12 tox conf = confirmation of cytotoxicity in AML12 mouse hepatocytes; 530 tested, under 10 active; AML12 mouse hepatocyte viability, ATP luminescence; cells loaded with 100 µM oleic acid; shares compounds with Hep lipid drop; cytotoxicity, % at 50 µM;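 active = cytotoxicity above 50% in each of four replicates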;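 also: compound exposure lasted overnight at 37 °C before the ATP read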
Hits are given with their value; . = inactive; / = not tested or not shown. The list is not random: actives were taken first. Their share in the collection is about 0.91%.

SMILES | Arbovirus inh | TNF death inh | Pf gametocyte | L929 necroptosis | Hep lipid drop | Hep lipid conf | AML12 tox img | AML12 tox conf
COc1ccc(C(C(=O)NC(C)(C)C)N(Cc2ccc(C)cc2)C(=O)CCC(=O)Nc2cc(C)on2)cc1 (configuration not stated) | . | . | . | . | 70.4 | 106.4 | . | .
CCOc1cc([C@@H]2C[C@H]3CN(c4ccccc4)C(=O)[C@]34CCCN24)ccc1OC | . | . | . | . | 79.7 | 97.3 | . | .
O=C(Nc1nc(-c2cc(F)ccc2F)cs1)C1=NN(c2ccccc2)C(=O)CC1 | . | . | . | . | . | / | / | /
O=C(N/N=C/c1c(O)ccc2ccccc12)c1cccnc1 | / | / | / | / | . | / | / | /
Cc1ccc2nc(Nc3ccc(F)cc3)c3nncn3c2c1 | / | / | / | / | 59 | . | . | .
COCCCNC(=O)c1c(N)n(-c2cccc(S(N)(=O)=O)c2)c2nc3ccccc3nc12 | . | . | / | . | . | / | / | /
CN1CC(=O)Nc2ccc([N+](=O)[O-])cc2C1=O | / | / | . | / | 91.4 | . | . | /
CCn1cc([N+](=O)[O-])c(C(=O)N2N=C(c3ccc4ccccc4c3)CC2c2ccccc2O)n1 (configuration not stated) | . | . | . | . | 79.0 | 87.8 | . | .
CCCCCC(=O)NNC(=O)Nc1ccccc1 | . | . | . | . | . | / | / | /
CCS(=O)(=O)N1CCN(c2ccc([N+](=O)[O-])c(NCc3cccnc3)c2)CC1 | . | . | . | . | 59 | . | . | /
COc1ccc(NC(=O)CCC(=O)Nc2cc(OC)c(NC(=O)c3cccs3)cc2OC)cc1 | / | / | / | / | 70.6 | 109.4 | . | .
O=C(NC(=S)Nc1ccccn1)c1ccc(-c2ccccc2)cc1 | / | / | / | / | 94.0 | . | . | /
COc1ccc(C(=O)O/N=C(\N)c2ccccn2)cc1 | / | / | / | / | 66.0 | . | . | /
COc1ccc(N2CCN(C(=O)c3cc(C)on3)CC2)cc1 | / | / | / | / | 56.4 | . | . | /
CC(C)Cn1c(N)c(C(=O)COC(=O)c2cc(C3CC3)nc3ccccc23)c(=O)n(C)c1=O | . | . | / | . | 73.7 | 84.9 | . | /
O=C1COc2ccc(C(=O)CSc3ccccc3C(=O)O)cc2N1 | / | . | . | . | . | / | / | /
CCOc1ncnc2c1sc1nc(C)cc(C)c12 | / | . | . | . | . | / | / | /
COC(=O)COc1cccc(NC(=O)c2ccc(Cl)cc2)c1 | . | . | . | . | 51 | . | . | /
Cc1ccc(NC(=O)CCC(=O)c2cccs2)cc1 | . | . | / | . | . | / | / | /
Cc1cc(C)cc(N(CC(=O)O)S(=O)(=O)c2c(C)noc2C)c1 | . | . | / | . | 58.3 | . | . | /
Cc1nn(Cc2ccc(F)cc2)c(C)c1NC(=O)C1c2ccccc2Oc2ccccc21 | . | . | . | . | 62 | 92 | . | .
CC(=O)Oc1ccccc1-c1nc(/C=C/c2ccccc2)no1 | / | / | / | / | . | / | / | /
O=C1/C(=C/c2ccc([N+](=O)[O-])cc2)CCC1C1CCCC1 (configuration not stated) | / | / | / | / | 54.5 | . | . | /
CNc1nc(C)c(C(=O)c2ccc(Cl)cc2)s1 | . | . | / | . | 65.4 | . | . | /
c1ccc2nc(N3CCN(Cc4ccc5c(c4)OCO5)CC3)cnc2c1 | . | . | . | . | 50.3 | . | . | /
SMILES | Arbovirus inh | TNF death inh | Pf gametocyte | L929 necroptosis | Hep lipid drop | Hep lipid conf | AML12 tox img | AML12 tox conf
Cc1cccc2nc(-c3ccco3)oc(=O)c12 | / | / | / | / | . | / | / | /
O=C(CSCC(=O)N1CCCCC1)Nc1nc(-c2ccccc2)c(-c2ccccc2)s1 | . | . | / | / | 89.2 | 104.4 | . | .
O=C(CSc1nncn1-c1ccccc1)Nc1cccc(S(=O)(=O)N2CCCCC2)c1 | . | . | . | . | . | / | / | /
COc1ccc(C(C(=O)NC(C)(C)C)N(Cc2ccco2)C(=O)CCC(=O)Nc2cc(C)on2)cc1 (configuration not stated) | . | . | . | . | 52.2 | 69.5 | . | .
O=C1Nc2ccccc2C12NCCc1c2[nH]c2ccccc12 (configuration not stated) | . | . | / | . | . | / | / | /
COc1ccc(S(=O)(=O)N(c2onc(C)c2Cl)S(=O)(=O)c2ccc(OC)cc2)cc1 | . | . | / | . | 59.6 | . | . | /
COc1ccccc1OCCC(=O)OCC(=O)Nc1ccc(Br)cc1F | . | . | . | . | . | / | / | /
COc1cc([C@@H]2C[C@H]3CN(c4ccccc4)C(=O)[C@]34CCCN24)cc(OC)c1OC | . | . | . | . | . | / | / | /
C/C(N)=C(/C#N)C(=O)CSc1nnc(Nc2cccc(C)c2)s1 | . | . | / | . | 77.8 | 98.9 | . | .
COc1ccc(S(=O)(=O)N2CCOC2CNC(=O)C(=O)NCc2ccc(F)cc2)cc1OC (configuration not stated) | / | / | / | / | . | / | / | /
CCCCN(CCCNC(=O)CN1C(=O)COc2ccccc21)c1ccccc1 | . | . | / | . | 53 | 103 | . | .
Cc1ccc(-c2[nH]c3ccccc3c2SCCNC(=O)c2ccc(S(=O)(=O)N3CCOCC3)cc2)cc1 | . | . | / | / | 54 | 91 | . | .
O=C(CCC(=O)N1CCOCC1)c1ccc(F)cc1 | . | . | . | . | . | / | / | /
CCN1C(=O)/C(=C2\C=Cc3cc(C)ccc3N2CC)OC1=S | . | . | / | . | 68 | 74 | . | .
CCC(=O)N1c2ccc(S(=O)(=O)NCCc3ccc(OC)c(OC)c3)cc2CC1C (configuration not stated) | / | / | / | / | . | / | / | /
O=C(COC(=O)COc1ccc(Cl)cc1Cl)Nc1cccnc1Cl | . | . | . | . | 50.2 | . | . | /
Cc1ccc2nc(Cl)c(/C=N/Nc3ccc(C(=O)O)cc3)cc2c1 | / | . | . | . | . | / | / | /
O=C(CN(C(=O)CNC(=O)c1cccs1)c1cccc(F)c1)NC1CCCC1 | / | / | / | / | . | / | / | /
Cn1c(CC(=O)Nc2ccc(F)cc2)c(Sc2ccccc2)c2ccccc21 | . | . | . | . | . | / | / | /
CSC1=NSC2=NC(=O)/C(=C/c3coc4ccccc4c3=O)C(=N)N12 | . | . | . | . | . | / | / | /
COc1cc2c(cc1NC(=S)NC(=O)c1c(OC)cccc1OC)oc1ccccc12 | . | . | . | . | 105.2 | 106.0 | . | .
Cc1cccc(/C=C/c2onc(C)c2S(=O)(=O)N2CCC(C(=O)NC(C)C)CC2)c1 | / | / | / | / | . | / | / | /
Cn1c(=O)c(-c2ccccc2[N+](=O)[O-])c(Cl)c2ccccc21 | / | / | . | / | . | / | / | /
COc1cccc(NC(=O)CCC(=O)Nc2cc(OC)c(NC(=O)c3cccs3)cc2OC)c1 | / | / | / | / | 78.8 | 109.9 | . | .
CCN(CC(=O)NC1CCCC1)S(=O)(=O)c1ccc(F)cc1 | / | / | / | / | . | / | / | /
CC(=O)C1=C(C)NC(SCSc2ccccc2)=C(C#N)C1c1cccnc1 (configuration not stated) | . | . | / | . | 59 | 79 | . | .
COC(=O)c1ccc(NS(=O)(=O)c2ccc3c(c2)n(C)c(=O)n3C)cc1 | / | / | . | / | 53.1 | . | . | /

Assay outcomes (PubChem BioAssay)
